The text below walks through data of ChEMBL document CHEMBL3286247, “Expansion of Antibacterial Spectrum of Muraymycins toward Pseudomonas aeruginosa” (ACS Med Chem Lett, 2014).

For series [1], the system named is Pseudomonas aeruginosa. Put plainly: Antibacterial activity against Pseudomonas aeruginosa PAO1 assessed as growth inhibition after 20 hrs by microdilution method. The conditions noted are these: PAO1, 20 h. The class given is functional. The essentials: (§1)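 Broth microdilution per CLSI in cation-adjusted Mueller-Hinton broth, using serial 2-fold compound dilutions. Each strain was inoculated at 5 × 10⁴ CFU per well in 0.1 mL. Plates were incubated at 35 °C for 20 h, and the MIC was then scored.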
A general note: Broth dilution looks for growth in wells or tubes with falling amounts of substance.

A short description of series [2]: Inhibition of Staphylococcus aureus MraY by fluorescence assay. The essentials:
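Purified S. aureus MraY was given UDP-MurNAc-dansylpentapeptide as substrate. Formation of dansylated lipid I was followed by fluorescence enhancement (excitation 355 nm, emission 535 nm).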

Series [3] concerns Pseudomonas aeruginosa. Put plainly: Antibacterial activity against Pseudomonas aeruginosa YY165 deltamexB mutant assessed as growth inhibition after 20 hrs by microdilution method. To be noted: YY165, 20 h. The class given is functional. Summed up:
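Broth microdilution per CLSI in cation-adjusted Mueller–Hinton broth; serial 2-fold compound dilutions inoculated with 5 × 10⁴ CFU per well (0.1 mL), incubated 35 °C for 20 h, then MIC scored. Strain YY165 is a MexB deletion mutant lacking the inner-membrane transporter of the MexAB-OprM efflux system.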

Series [4] concerns Pseudomonas aeruginosa. Put plainly: Antibacterial activity against Pseudomonas aeruginosa ATCC 25619 assessed as growth inhibition after 20 hrs by microdilution method. The class given is functional. To be noted: ATCC 25619, 20 h. The essentials:
as §1

The subject of series [5] is Pseudomonas aeruginosa. Briefly: Antibacterial activity against clinical isolate Pseudomonas aeruginosa SR27156 assessed as growth inhibition after 20 hrs by microdilution method. The class given is functional. To be noted: SR27156, 20 h. Summed up: as §1
For series [6], the system named is Pseudomonas aeruginosa. Briefly: Antibacterial activity against Pseudomonas aeruginosa ATCC 27853 assessed as growth inhibition after 20 hrs by microdilution method. The class given is functional. The conditions noted are these: ATCC 27853, 20 h. Summed up: as §1
For another series, the system named is HepG2. Briefly: Cytotoxicity against human HepG2 cells. The series is classed as functional, cell-based.
Series [7] can be described thus: Metabolic stability in rat liver microsomes assessed as compound remaining at 2 uM after 30 mins incubation by LC-MS/MS analysis. For orientation: Liver microsomes are vesicles of endoplasmic reticulum, rich in cytochrome P450 enzymes.
Series [8] in a line: Metabolic stability in human liver microsomes assessed as compound remaining at 2 uM after 30 mins incubation by LC-MS/MS analysis.

Structures are written as SMILES. Values after ≈ are worked out from the molar mass of the structure shown. Some results are limits rather than exact numbers.

Turning to `CCCCCCCCCCCCCCCCC(=O)N[C@@H](CCCNC(=N)N)C(=O)NCCCN[C@H](C(=O)NCCCCNC(=N)N)[C@H](O[C@@H]1O[C@H](CN)[C@@H](O)[C@H]1O)[C@H]1O[C@@H](n2ccc(=O)[nH]c2=O)[C@H](O)[C@@H]1O`, the MIC (usually the lowest concentration that inhibits growth of the organism) worked out at 4 µg/mL (≈ 3.9 µM) in the series with Pseudomonas aeruginosa [1]; 4 µg/mL (≈ 3.9 µM) in the series on Pseudomonas aeruginosa [3]; 8 µg/mL (≈ 7.8 µM) with Pseudomonas aeruginosa [4]; 8 µg/mL (≈ 7.8 µM) in the series on Pseudomonas aeruginosa [5]; 8 µg/mL (≈ 7.8 µM) with Pseudomonas aeruginosa [6]. The figures for the IC50 (in series [2]; in the series on HepG2) were 0.6 nM and 34 µg/mL (≈ 33.1 µM), respectively. Besides, the amount remaining (usually the share of the starting amount still present when the sample was taken) at 0.5 h, 2 µM in series [7] was 69.8%; in series [8], 86.9%.

Turning to `CCCCCCCCCCCCCCCCC(=O)N[C@@H](CCCNC(=N)N)C(=O)NCCCN[C@H](C(=O)O)[C@H](O[C@@H]1O[C@H](CN)[C@@H](O)[C@H]1O)[C@H]1O[C@@H](n2ccc(=O)[nH]c2=O)[C@H](O)[C@@H]1O`, the MIC in the series on Pseudomonas aeruginosa [1] is 16 µg/mL (≈ 17.5 µM); with Pseudomonas aeruginosa [3], 8 µg/mL (≈ 8.75 µM); in the series with Pseudomonas aeruginosa [4], 16 µg/mL (≈ 17.5 µM); in the series on Pseudomonas aeruginosa [5] it was 16 µg/mL (≈ 17.5 µM); in the series with Pseudomonas aeruginosa [6] it was 32 µg/mL (≈ 35 µM). The IC50 (commonly the midpoint of a concentration-inhibition curve) in series [2] was determined as 1.6 nM. The share remaining at 0.5 h, 2 µM in series [7] turned out to be 81.1%; in [8], 89.5%.

Consider `CCCCCCCCCCCCCCC[C@H](NC(C)=O)C(=O)NCCCN[C@H](C(=O)O)[C@H](O[C@@H]1O[C@H](CN)[C@@H](O)[C@H]1O)[C@H]1O[C@@H](n2ccc(=O)[nH]c2=O)[C@H](O)[C@@H]1O`, for which the MIC in the series with Pseudomonas aeruginosa [1] is 64 µg/mL (≈ 78.5 µM); in the series with Pseudomonas aeruginosa [3], 32 µg/mL (≈ 39.3 µM); in the series with Pseudomonas aeruginosa [4] it was 32 µg/mL (≈ 39.3 µM); in the series on Pseudomonas aeruginosa [5] it was 64 µg/mL (≈ 78.5 µM); with Pseudomonas aeruginosa [6] it was greater than 64 µg/mL. The same compound had an IC50 in series [2] of 2.7 nM.

With `CCCCCCCCCCCCCCC[C@H](NC(=O)[C@@H](N)[C@@H]1CCNC(=N)N1)C(=O)NCCCN[C@H](C(=O)O)[C@H](O[C@@H]1O[C@H](CN)[C@@H](O)[C@H]1O)[C@H]1O[C@@H](n2ccc(=O)[nH]c2=O)[C@H](O)[C@@H]1O`, the MIC in the series with Pseudomonas aeruginosa [1] was greater than 64 µg/mL; in the series with Pseudomonas aeruginosa [3], 32 µg/mL (≈ 34.5 µM); in the series with Pseudomonas aeruginosa [4] it was greater than 64 µg/mL; with Pseudomonas aeruginosa [5], 64 µg/mL (≈ 69 µM); in the series with Pseudomonas aeruginosa [6] it was greater than 64 µg/mL. The IC50 in series [2] turned out to be 2.4 nM.
